Assay results reported in ChEMBL document CHEMBL3596157, “Heteroaromatic analogs of the resveratrol analog DMU-212 as potent anti-cancer agents” (2015).

Experiments:
Format in all cases: functional
NCI-H23 = experiment: Growth inhibition of human NCI-H23 cells after 48 hrs by SRB assay; conditions: NCI-H23, 48 h
In short: (§1)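 NCI-60 panel screen. Cells exposed for 48 h to five concentrations (10−4, 10−5, 10−6, 10−7 and 10−8 M). Sulforhodamine B optical density is read just before compound addition (time zero) and after 48 h, for both treated and vehicle-control wells. Percent growth is calculated against control. GI50 is the concentration giving a 50% reduction in net cell growth relative to cell numbers on day 0.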

IGROV-1 = experiment: Growth inhibition of human IGROV1 cells after 48 hrs by SRB assay; conditions: IGROV-1, 48 h; in short: as §1
SNB-19 = experiment: Growth inhibition of human SNB19 cells after 48 hrs by SRB assay; conditions: SNB-19, 48 h; in short: as §1
K562 = experiment: Growth inhibition of human K562 cells after 48 hrs by SRB assay; conditions: K562, 48 h; in short: as §1
[1] = Growth inhibition of human BT549 cells after 48 hrs by SRB assay; conditions: BT-549, 48 h; in short: as §1
[2] = Growth inhibition of human HCC2998 cells after 48 hrs by SRB assay; conditions: HCC 2998, 48 h; in short: as §1
786-0 = experiment: Growth inhibition of human 786-0 cells after 48 hrs by SRB assay; conditions: 786-0, 48 h; in short: as §1
OVCAR-4 = experiment: Growth inhibition of human OVCAR4 cells after 48 hrs by SRB assay; conditions: OVCAR-4, 48 h; in short: as §1
U-251 = experiment: Growth inhibition of human U251 cells after 48 hrs by SRB assay; conditions: U-251, 48 h
In short: (§2)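 NCI-60 panel cells; preliminary single-dose screen at 10−5 M, then five-dose testing at 10−4 to 10−8 M (tenfold steps) with 48 h exposure. SRB-stained optical density read before compound addition (time zero), after 48 h with compound, and with vehicle control. Percent growth is calculated against control. GI50 is the concentration giving 50% reduction in net growth relative to day-0 cell number.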

HL-60(TB) = experiment: Growth inhibition of human HL-60(TB) cells after 48 hrs by SRB assay; conditions: HL-60, 48 h
In short: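 NCI-60 panel screen: cells were exposed to test agent at five concentrations (10−4, 10−5, 10−6, 10−7 and 10−8 M) for 48 h. Sulforhodamine B optical density was read at time zero and after exposure to compound or vehicle control, and growth percentage versus control was calculated. GI50 was taken as the concentration giving a 50% reduction in net cell growth relative to day 0 cell numbers.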

[3] = Growth inhibition of human NCI-ADR-RES cells after 48 hrs by SRB assay; in short: as §1
M14 = experiment: Growth inhibition of human M14 cells after 48 hrs by SRB assay; conditions: M14, 48 h; in short: as §1
SK-MEL-5 = experiment: Growth inhibition of human SK-MEL-5 cells after 48 hrs by SRB assay; conditions: SK-MEL-5, 48 h; in short: as §1
A549 = experiment: Growth inhibition of human A549/ATCC cells after 48 hrs by SRB assay; conditions: A549, 48 h; in short: as §1
NCI-H522 = experiment: Growth inhibition of human NCI-H522 cells after 48 hrs by SRB assay; conditions: NCI-H522, 48 h; in short: as §1
MDA-MB-468 = experiment: Growth inhibition of human MDA-MB-468 cells after 48 hrs by SRB assay; conditions: MDA-MB-468, 48 h; in short: as §1
PC-3 = experiment: Growth inhibition of human PC3 cells after 48 hrs by SRB assay; conditions: PC-3, 48 h; in short: as §1
UO-31 = experiment: Growth inhibition of human UO31 cells after 48 hrs by SRB assay; conditions: UO-31, 48 h; in short: as §2
ACHN = experiment: Growth inhibition of human ACHN cells after 48 hrs by SRB assay; in short: as §1
KM12 = experiment: Growth inhibition of human KM12 cells after 48 hrs by SRB assay; conditions: KM12, 48 h; in short: as §1
[4] = Growth inhibition of human RXF393 cells after 48 hrs by SRB assay; conditions: RXF 393, 48 h; in short: as §1
TK-10 = experiment: Growth inhibition of human TK10 cells after 48 hrs by SRB assay; conditions: TK-10, 48 h; in short: as §2
SF-268 = experiment: Growth inhibition of human SF268 cells after 48 hrs by SRB assay; conditions: SF-268, 48 h; in short: as §1
[5] = Growth inhibition of human MOLT4 cells after 48 hrs by SRB assay; conditions: MOLT-4, 48 h; in short: as §1
[6] = Growth inhibition of human RPMI8226 cells after 48 hrs by SRB assay; conditions: RPMI-8226, 48 h; in short: as §1
HCT-15 = experiment: Growth inhibition of human HCT15 cells after 48 hrs by SRB assay; conditions: HCT-15, 48 h; in short: as §1
HOP-62 = experiment: Growth inhibition of human HOP62 cells after 48 hrs by SRB assay; conditions: HOP-62, 48 h; in short: as §1
NCI-H226 = experiment: Growth inhibition of human NCI-H226 cells after 48 hrs by SRB assay; conditions: NCI-H226, 48 h; in short: as §1
OVCAR-8 = experiment: Growth inhibition of human OVCAR8 cells after 48 hrs by SRB assay; conditions: OVCAR-8, 48 h; in short: as §1
A498 = experiment: Growth inhibition of human A498 cells after 48 hrs by SRB assay; conditions: A498, 48 h; in short: as §1
CCRF-CEM = experiment: Growth inhibition of human CCRF-CEM cells after 48 hrs by SRB assay; in short: as §1
HT-29 = experiment: Growth inhibition of human HT-29 cells after 48 hrs by SRB assay; conditions: HT-29, 48 h; in short: as §1
HCT-116 = experiment: Growth inhibition of human HCT116 cells after 48 hrs by SRB assay; conditions: HCT-116, 48 h; in short: as §1
[7] = Growth inhibition of human HOP92 cells after 48 hrs by SRB assay; conditions: HOP-92, 48 h; in short: as §1
[8] = Growth inhibition of human SF295 cells after 48 hrs by SRB assay; conditions: SF-295, 48 h; in short: as §1
MCF7 = experiment: Growth inhibition of human MCF7 cells after 48 hrs by SRB assay; conditions: MCF7, 48 h; in short: as §1
CAKI-1 = experiment: Growth inhibition of human Caki1 cells after 48 hrs by SRB assay; conditions: CAKI-1, 48 h; in short: as §1
OVCAR-5 = experiment: Growth inhibition of human OVCAR5 cells after 48 hrs by SRB assay; conditions: OVCAR-5, 48 h; in short: as §1
[9] = Growth inhibition of human Hs578T cells after 48 hrs by SRB assay; conditions: Hs-578T; in short: as §1
[10] = Growth inhibition of human SF539 cells after 48 hrs by SRB assay; conditions: SF-539, 48 h; in short: as §1
[11] = Growth inhibition of human COLO205 cells after 48 hrs by SRB assay; conditions: COLO 205, 48 h; in short: as §1
MDA-MB-435 = experiment: Growth inhibition of human MDA-MB-435 cells after 48 hrs by SRB assay; conditions: MDA-MB-435, 48 h; in short: as §1
SW-620 = experiment: Growth inhibition of human SW620 cells after 48 hrs by SRB assay; conditions: SW-620, 48 h; in short: as §2
SK-MEL-2 = experiment: Growth inhibition of human SK-MEL-2 cells after 48 hrs by SRB assay; conditions: SK-MEL-2, 48 h; in short: as §1
SK-MEL-28 = experiment: Growth inhibition of human SK-MEL-28 cells after 48 hrs by SRB assay; conditions: SK-MEL-28, 48 h; in short: as §1
MDA-MB-231 = experiment: Growth inhibition of human MDA-MB-231/ATCC cells after 48 hrs by SRB assay; conditions: MDA-MB-231, 48 h; in short: as §1
SN12C = experiment: Growth inhibition of human SN12C cells after 48 hrs by SRB assay; in short: as §1
[12] = Growth inhibition of human LOXIMVI cells after 48 hrs by SRB assay; conditions: LOX IMVI; in short: as §1
SNB-75 = experiment: Growth inhibition of human SNB75 cells after 48 hrs by SRB assay; conditions: SNB-75, 48 h; in short: as §2
SK-OV-3 = experiment: Growth inhibition of human SKOV3 cells after 48 hrs by SRB assay; conditions: SK-OV-3, 48 h; in short: as §1
Malme-3M = experiment: Growth inhibition of human MALME-3M cells after 48 hrs by SRB assay; in short: as §1
UACC-62 = experiment: Growth inhibition of human UACC62 cells after 48 hrs by SRB assay; conditions: UACC-62, 48 h; in short: as §2
DU-145 = experiment: Growth inhibition of human DU145 cells after 48 hrs by SRB assay; conditions: DU-145, 48 h; in short: as §1
SR = experiment: Growth inhibition of human SR cells after 48 hrs by SRB assay; in short: as §2
OVCAR-3 = experiment: Growth inhibition of human OVCAR3 cells after 48 hrs by SRB assay; conditions: OVCAR-3, 48 h; in short: as §1
NCI-H460 = experiment: Growth inhibition of human NCI-H460 cells after 48 hrs by SRB assay; conditions: NCI-H460, 48 h; in short: as §1

For `COc1cc(/C=C/c2cc3ccccc3[nH]2)cc(OC)c1OC`, the GI50 (NCI-H23) was 677 nM, the GI50 (IGROV-1) was 504 nM and the GI50 (SNB-19) was 461 nM. For the same molecule, the GI50 (K562) was 393 nM, the GI50 [1] was 938 nM and the GI50 [2] was 2250 nM. It also gave a GI50 (786-0) of 802 nM, a GI50 (OVCAR-4) of 691 nM and a GI50 (U-251) of 442 nM. For the same molecule, the GI50 (HL-60(TB)) was 347 nM, the GI50 [3] was 365 nM and the GI50 (M14) was 332 nM. It also gave a GI50 (SK-MEL-5) of 305 nM, a GI50 (A549) of 624 nM and a GI50 (NCI-H522) of 294 nM. The GI50 (MDA-MB-468) was 285 nM, the GI50 (PC-3) was 381 nM and the GI50 (UO-31) was 172 nM. The GI50 (ACHN) was 620 nM, the GI50 (KM12) was 436 nM and the GI50 [4] was 275 nM. For the same molecule, the GI50 (TK-10) was 21600 nM, the GI50 (SF-268) was 708 nM and the GI50 [5] was 854 nM. It also gave a GI50 [6] of 388 nM, a GI50 (HCT-15) of 469 nM and a GI50 (HOP-62) of 933 nM. The GI50 (NCI-H226) was 559 nM, the GI50 (OVCAR-8) was 587 nM and the GI50 (A498) was 281 nM. For the same molecule, the GI50 (CCRF-CEM) was 368 nM, the GI50 (HT-29) was 335 nM and the GI50 (HCT-116) was 534 nM. The GI50 [7] was 201 nM, the GI50 [8] was 311 nM and the GI50 (MCF7) was 395 nM. The GI50 (CAKI-1) was 382 nM, the GI50 (OVCAR-5) was 963 nM and the GI50 [9] was 257 nM. The GI50 [10] was 231 nM, the GI50 [11] was 343 nM and the GI50 (MDA-MB-435) was 150 nM. For the same molecule, the GI50 (SW-620) was 333 nM, the GI50 (SK-MEL-2) was 426 nM and the GI50 (SK-MEL-28) was 944 nM. The GI50 (MDA-MB-231) was 1300 nM, the GI50 (SN12C) was 1640 nM and the GI50 [12] was 664 nM. It also gave a GI50 (SNB-75) of 329 nM, a GI50 (SK-OV-3) of 676 nM and a GI50 (Malme-3M) of 388 nM. The GI50 (UACC-62) was 465 nM, the GI50 (DU-145) was 384 nM and the GI50 (SR) was 241 nM. The GI50 (OVCAR-3) was 234 nM and the GI50 (NCI-H460) was 374 nM.
